Assay results as given in ChEMBL document CHEMBL1130047, “Synthesis, structure, and antiproliferative activity of selenophenfurin, an inosine 5'-monophosphate dehydrogenase inhibitor analogue of selenazofurin” (J Med Chem, 1997).

Key:
5637 = assay: Compound was tested for antiproliferative activity against 5637, human bladder carcinoma cell line; type: functional, cell-based
Outline: (§1)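 Exponentially growing solid-tumour-derived cells were seeded at 5 × 10⁴ cells/mL and left to adhere for 16 h before drug addition, across a range of concentrations. Growth was expressed as % of untreated controls, and IC50 (concentration reducing cell viability by 50%) was obtained by linear regression.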

CHO-K1 [1] = assay: Compound was tested for antiproliferative activity against CHO-K1, Chinese hamster ovary; type: functional, cell-based; details: Cricetulus griseus; outline: as §1
CCRF-SB [2] = assay: (§2) Compound was tested for antiproliferative activity against CCRF-SB, human acute B-lymphoblastic leukemia; type: functional, cell-based
Outline: (§3)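 Exponentially growing cells were seeded at 1 × 10⁵ cells/mL in growth medium and exposed to various compound concentrations for 96 h at 37 °C. Viability was read by MTT. Growth at each concentration was taken as % of untreated controls, and IC50 (concentration reducing viability by 50%) was derived by linear regression.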

CCRF-CEM [3] = assay: (§4) Compound was tested for antiproliferative activity against CCRF-CEM, human acute T-lymphoblastic leukemia; type: functional, cell-based; outline: as §3
HT-29 = assay: Compound was tested for antiproliferative activity against HT29, human colon adenocarcinoma; type: functional, cell-based; outline: as §1
HeLa = assay: Compound was tested for antiproliferative activity against HeLa, human cervix carcinoma; type: functional, cell-based; outline: as §1
[4] = molecular target: T1, Inosine-5'-monophosphate dehydrogenase (IMPDH) (Homo sapiens) (UniProt P20839+P12268); assay: Compound was tested for its effect on IMPDH (Inosine 5`-monophosphate dehydrogenase) activity in K562 cells; type: functional, cell-based; details: scale: (nM of XMP formed) hr-1
Outline: (§5)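 Log-phase K562 cells (1 × 10⁶ cells/mL) were given 10 µM agent or saline for 2 h at 37 °C. They were then washed and lysed in Tris-HCl pH 7.4/NaCl/MgCl₂/0.5% NP-40/aprotinin, and the 13000g supernatant served as enzyme. The reaction ran 30 min at 37 °C, stopped by heating at 95 °C for 1 min. Radioactivity was trapped in KOH and counted by scintillation, giving nmol XMP/mg protein/h and % inhibition against saline.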

K562 [5] = assay: Compound was tested for its influence on the GDP (guanosine diphosphate) ribonucleotide level in K562 cells; type: functional, Homo sapiens
Outline: (§6)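 K562 cells in culture (1 × 10⁷) were incubated with 10 µM agent or saline for 2 h at 37 °C, then washed with cold saline. Extraction used cold 10% trichloroacetic acid, followed by neutralisation with 0.5 M tri-n-octylamine in freon. Nucleotides were measured by HPLC on a strong anion-exchange (SAX) column, with levels in nmol/g and % of saline control.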

K562 [6] = assay: Compound was tested for its influence on the GMP (guanosine monophosphate) ribonucleotide level in K562 cells; type: functional, Homo sapiens; outline: as §6
K562 [7] = assay: Compound was tested for its influence on the GTP (guanosine triphosphate) ribonucleotide level in K562 cells; type: functional, Homo sapiens; outline: as §6
K562 [8] = assay: Compound was tested for its influence on the IMP (Inosine 5`-monophosphate) ribonucleotide level of K562 cells in culture; type: functional, Homo sapiens; outline: as §6
K562 [9] = assay: (§7) Compound was tested for antiproliferative activity against K562, human erythroid leukemia; type: functional, cell-based; outline: as §3
MOLT-4 [10] = assay: (§8) Compound was tested for antiproliferative activity against MOLT-4, human acute T-lymphoblastic leukemia; type: functional, cell-based; outline: as §3
L1210 [11] = assay: (§9) Compound was tested for antiproliferative activity against L1210, murine lymphocytic leukemia; type: functional, cell-based; details: Mus musculus; outline: as §3
Raji = assay: Compound was tested for antiproliferative activity against Raji, human Burkitt lymphoma; type: functional, cell-based; outline: as §3
WIL2-NS = assay: Compound was tested for antiproliferative activity against Wil2-NS, human splenic lymphoblastoid cells; type: functional, cell-based; outline: as §3
[12] = molecular target: T1, Inosine-5'-monophosphate dehydrogenase (IMPDH) (Homo sapiens); assay: (§10) Compound was tested for its inhibition against IMPDH from human myelogenous leukemia in K562 cells; type: functional, cell-based; details: concentration not given here; outline: as §5
ACHN = assay: Compound was tested for antiproliferative activity against ACHN, human renal adenocarcinoma; type: functional, cell-based; outline: as §1
K562 [13] = assay: Compound was tested for its influence on the IMP (Inosine 5`-monophosphate) ribonucleotide level in K562 cells; type: functional, Homo sapiens
Outline: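 K562 cells (1 × 10⁷) given 10 µM agent or saline for 2 h at 37 °C, washed in cold saline, extracted with cold 10% trichloroacetic acid, neutralized with 0.5 M tri-n-octylamine in freon; IMP measured by strong anion-exchange HPLC, reported as percent of saline control (control in nmol/g).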

CHO-K1 [14] = assay: Compound was tested for antiproliferative activity against CHO-K1, Chinese hamster ovary cells; type: functional, cell-based; details: Cricetulus griseus
Outline: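 Solid tumor-derived adherent cells seeded at 5 × 10⁴ cells/mL in exponential growth, allowed 16 h to attach before drug addition; viability by MTT method. Growth expressed as percent of untreated controls, IC50 obtained by linear regression.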

CCRF-CEM [15] = assay: as §4; type: functional, cell-based; remark: listed apart in the source
Outline: (§11)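 Suspension leukemia/lymphoma cells in exponential growth resuspended at 1 × 10⁵ cells/mL in growth medium with various compound concentrations; viability read by MTT after 96 h at 37 °C. Growth given as percentage of untreated controls; IC50 (concentration reducing viability 50%) from linear regression.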

[16] = molecular target: T1, Inosine-5'-monophosphate dehydrogenase (IMPDH) (Homo sapiens); assay: Compound was tested for its effect on IMPDH (Inosine 5`-monophosphate dehydrogenase) activity in K562 cells in culture.; type: functional, cell-based; details: scale: (nM of XMP formed) hr-1
[17] = molecular target: T1, Inosine-5'-monophosphate dehydrogenase (IMPDH) (Homo sapiens); assay: as §10; type: functional, cell-based; details: concentration not given here; remark: listed apart in the source
L1210 [18] = assay: as §9; type: functional, cell-based; details: Mus musculus; outline: as §11; remark: listed apart in the source
MOLT-4 [19] = assay: as §8; type: functional, cell-based; outline: as §11; remark: listed apart in the source
CCRF-SB [20] = assay: as §2; type: functional, cell-based; outline: as §11; remark: listed apart in the source
[21] = molecular target: T1, Inosine-5'-monophosphate dehydrogenase (IMPDH) (Homo sapiens); assay: Compound was tested for its effect on IMPDH (Inosine 5`-monophosphate dehydrogenase) activity of K562 cells in culture.; type: functional, cell-based; details: scale: (nM of XMP formed) hr-1
[22] = molecular target: T1, Inosine-5'-monophosphate dehydrogenase (IMPDH) (Homo sapiens); assay: Compound was tested for its inhibition against IMPDH from human myelogenous leukemia K562 cells in culture.; type: functional, cell-based; details: concentration not given here
K562 [23] = assay: as §7; type: functional, cell-based; outline: as §11; remark: listed apart in the source

T1 sequence (P20839 whole entry, looked up, other chains not shown): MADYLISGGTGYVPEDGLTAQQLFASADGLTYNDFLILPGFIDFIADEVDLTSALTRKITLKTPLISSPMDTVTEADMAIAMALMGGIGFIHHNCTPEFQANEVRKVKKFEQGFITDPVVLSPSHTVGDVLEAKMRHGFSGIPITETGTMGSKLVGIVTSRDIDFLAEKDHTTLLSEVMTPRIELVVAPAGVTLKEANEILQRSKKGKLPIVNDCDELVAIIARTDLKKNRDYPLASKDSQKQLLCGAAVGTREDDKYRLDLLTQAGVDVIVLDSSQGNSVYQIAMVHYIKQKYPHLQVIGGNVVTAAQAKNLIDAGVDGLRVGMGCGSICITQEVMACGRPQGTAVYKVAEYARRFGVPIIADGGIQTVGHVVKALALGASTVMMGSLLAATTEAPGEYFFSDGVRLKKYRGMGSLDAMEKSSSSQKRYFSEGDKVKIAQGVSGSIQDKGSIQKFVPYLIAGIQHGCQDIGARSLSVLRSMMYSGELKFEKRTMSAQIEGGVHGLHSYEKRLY

| IC50 (CCRF-CEM [15]) [µM] | SMILES | IC50 5637 [µM] | IC50 (CHO-K1 [1]) [µM] | IC50 (CCRF-SB [2]) [µM] | IC50 (CCRF-CEM [3]) [µM] | IC50 (HT-29) [µM] | IC50 (HeLa) [µM] | IMPDH activity [4] | Control (K562 [5]) [%] | Control (K562 [6]) [%] | Control (K562 [7]) [%] | IC50 (K562 [9]) [µM] | IC50 (MOLT-4 [10]) [µM] | IC50 (L1210 [11]) [µM] | IC50 (Raji) [µM] | IC50 (WIL2-NS) [µM] | inhibition [12] [%] | IC50 (ACHN) [µM] | Control (K562 [13]) [%] | IC50 (CHO-K1 [14]) [µM] | also measured |
| --- | --- | --- | --- | --- | --- | --- | --- | --- | --- | --- | --- | --- | --- | --- | --- | --- | --- | --- | --- | --- | --- |
| – | NC(=O)c1c[se]c([C@@H]2O[C@H](CO)[C@@H](O)[C@H]2O)n1 | 2.3 | 0.6 | 1.5 | 1.2 | 7.7 | 7.9 | 1.01 | 59 | 0 | 50 | 0.5 | 0.6 | 0.5 | 1.6 | 1.2 | 80 | 13.8 | – | – | Control (K562 [8]): 1043% |
| – | NC(=O)c1c[se]c([C@@H]2O[C@H](CO)[C@@H](O)[C@H]2O)c1 | 1.2 | 2.9 | 0.9 | 0.3 | 3.5 | 6.4 | 1.06 | 61 | 0 | 42 | 0.45 | 0.3 | 0.3 | 0.9 | 0.7 | 76 | 9.9 | 1464 | – | – |
| 3.5 | NC(=O)c1csc([C@@H]2O[C@H](CO)[C@@H](O)[C@H]2O)c1 | 17 | – | 6.4 | – | 40 | 90 | – | 66 | 0 | 60 | 2.3 | – | – | 8.7 | 5.8 | – | 79 | 703 | 55 | IMPDH activity [16]: 2.62; inhibition [17]: 52%; IC50 (L1210 [18]): 1.7 µM; IC50 (MOLT-4 [19]): 2.9 µM |
| 10 | NC(=O)c1csc([C@@H]2O[C@H](CO)[C@@H](O)[C@H]2O)n1 [TIAZOFURIN] | 24 | – | – | – | 100 | 100 | – | 89 | 0 | 55 | – | – | – | 8.2 | 5.7 | – | > 100 | 1033 | 6.4 | IC50 (CCRF-SB [20]): 7.5 µM; IMPDH activity [21]: 2.07; inhibition [22]: 59%; IC50 (K562 [23]): 2.5 µM; IC50 (L1210 [18]): 2.9 µM; IC50 (MOLT-4 [19]): 5.2 µM |
